# Experimental data as given in ChEMBL document CHEMBL2176886, “Anti-AIDS agents 90. novel C-28 modified bevirimat analogues as potent HIV maturation inhibitors” (J Med Chem, 2012).
# pIC50: −log10 of the molar value. Active and inactive are the calls of the source. The calls are words filed in the database; no cut-off is given here.
# Assays:
# MT4 = assay: Cytotoxicity against human MT4 cells after 2 days; type: cell-based; details: mt4, 48 h
# [1] = tested on: Human immunodeficiency virus 1; assay: Antiviral activity against HIV1 infected in human TZM-bl cells assessed as reduction of viral entry after 48 hrs by luciferase reporter gene assay; type: functional, organism-based
# Summary of the method: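 Single-round infection of TZM-bl cells (HeLa clone expressing CD4/CCR5 with HIV-1 LTR-driven firefly luciferase) with HIV-1 at 200 TCID50 mixed with test samples. After 48 h, medium was replaced with Bright-Glo reagent and luminescence read. IC50 is the concentration giving 50% RLU reduction versus virus-control wells after background subtraction.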
# [2] = tested on: Human immunodeficiency virus 1; assay: Ratio of bevirimat IC50 to compound IC50 for HIV1 NL4-3 infected in human MT4 cells; type: functional
# Summary of the method: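 MT-4 cells were infected with HIV-1 NL4-3 at MOI 0.01. Day-4 supernatant p24 was measured by ELISA. IC50 is the concentration giving 50% inhibition of replication, from averages of at least three separate experiments. The ratio divides the bevirimat IC50 by the compound IC50, both from this assay.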
# [3] = Therapeutic index, ratio of CC50 for human MT4 cells to IC50 for HIV-1 NL4-3; type: cell-based; details: read-out: Ratio CC50/IC50
# Summary of the method: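 TI calculated as CC50 (mock-infected MT-4 growth, 2 days) divided by IC50 (HIV-1 NL4-3 replication in MT-4 cells, p24 ELISA at day 4).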
# [4] = tested on: Human immunodeficiency virus 1; assay: Antiviral activity against HIV1 NL4-3 infected in human MT4 cells assessed as p24 antigen level after 4 days by ELISA; type: functional, organism-based; details: Human immunodeficiency virus 1, NL4-3, MT4, 96 h
# Summary of the method: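 MT-4 cells infected with HIV-1 NL4-3 variants at MOI 0.01; supernatants harvested day 4 post-infection for p24 antigen capture ELISA. IC50 is the concentration inhibiting replication by 50%; values are averages of at least three separate experiments.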
# Homo sapiens = species on record: Homo sapiens; assay: Elimination half life in human; type: ADME, organism-based; details: in vivo
# [5] = Metabolic stability in human liver microsomes assessed as compound remaining at 1 uM after 60 mins by HPLC-MS analysis; type: ADME, Microsome; details: read-out: Stability
# Summary of the method: (§1)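 Pooled human liver microsomes at 0.1 mg/mL in 0.1 M potassium phosphate pH 7.4 with 5 mM MgCl2. Compound at 1 μM final; reaction started with 1.0 mM NADPH (final) at 37 °C, duplicate incubations. Quenched with ice-cold acetonitrile at 0, 5, 15, 30, 60 min. Parent measured by LC-ESI-MS (SIM), remaining percentage relative to 0 min. t1/2 = 0.693/k from log-linear slope.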
# [6] = tested on: Human immunodeficiency virus 1; assay: Antiviral activity against HIV1 infected in human TZM-bl cells assessed as reduction of viral […] after 48 hrs by luciferase reporter gene assay; type: functional, organism-based
# Summary of the method: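 Single-round infection of TZM-bl cells (HeLa clone expressing CD4 and CCR5, HIV-1 LTR-driven firefly luciferase) with HIV-1 at 200 TCID50 mixed with samples. Luminescence read after 48 h. IC50 is the concentration giving 50% lower RLU than virus control wells, after subtracting background RLU.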
# Liver microsomes = assay: Half life in human liver microsomes at 1 uM; type: ADME, Microsome; summary of the method: as §1
Compound,CC50 (MT4) [µM],Activity [1],Ratio IC50 [2],selectivity ratio [3],pIC50 [4],beta t1/2 (Homo sapiens) [h],"remaining at 1 h, 1 µM [5] [%]",Activity [6],t1/2 (Liver microsomes) [min]
C=C(C)[C@@H]1CC[C@]2(C(=O)N3CCC(CCCC(=O)NCCN4CCOCC4)CC3)CC[C@]3(C)[C@H](CC[C@@H]4[C@@]5(C)CC[C@H](OC(=O)CC(C)(C)C(=O)O)C(C)(C)[C@@H]5CC[C@]43C)[C@@H]12,10,inactive,3,286,7.46,,,,
C=C(C)[C@@H]1CC[C@]2(C(=O)N3CCN(CCCC(=O)O)CC3)CC[C@]3(C)[C@H](CC[C@@H]4[C@@]5(C)CC[C@H](OC(=O)CC(C)(C)C(=O)O)C(C)(C)[C@@H]5CC[C@]43C)[C@@H]12,13,inactive,7.9,1180,7.96,,,,
C=C(C)[C@@H]1CC[C@]2(C(=O)O)CC[C@]3(C)[C@H](CC[C@@H]4[C@@]5(C)CC[C@H](OC(=O)CC(C)(C)C(=O)O)C(C)(C)[C@@H]5CC[C@]43C)[C@@H]12 [BEVIRIMAT],14.2,inactive,,171,7.06,56.3,,,
C=C(C)[C@@H]1CC[C@]2(C(=O)N3CCC(CCCC(=O)NCCCN4CCOCC4)CC3)CC[C@]3(C)[C@H](CC[C@@H]4[C@@]5(C)CC[C@H](OC(=O)CC(C)(C)C(=O)O)C(C)(C)[C@@H]5CC[C@]43C)[C@@H]12,10,inactive,3,321,7.51,,,,
C=C(C)[C@@H]1CC[C@]2(C(=O)N3CCN(CCCCC(=O)O)CC3)CC[C@]3(C)[C@H](CC[C@@H]4[C@@]5(C)CC[C@H](OC(=O)CC(C)(C)C(=O)O)C(C)(C)[C@@H]5CC[C@]43C)[C@@H]12,13.2,inactive,15,2240,8.23,,86.2,Active,327
C=C(C)[C@@H]1CC[C@]2(C(=O)OCOCCOC)CC[C@]3(C)[C@H](CC[C@@H]4[C@@]5(C)CC[C@H](OC(=O)CC(C)(C)C(=O)O)C(C)(C)[C@@H]5CC[C@]43C)[C@@H]12,12.1,inactive,2,261,7.34,,,Active,
